Values belong to the compound of their own block, whether it stands above or below them. Active and inactive are the calls of the source. The rule behind the calls is not given here.
Experiments:
SF-268 = test: Anticancer activity against human SF268 cells assessed as cell growth at 100 uM after 48 hrs by SRB assay; format: functional; settings: SF-268, 48 h, read-out: Activity
How it was run: (§1)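 NCI one-dose primary screen on a three-line panel (breast MCF7, lung NCI-H460, CNS SF-268). Cells were inoculated and preincubated 24–48 h, then exposed to a single concentration of 10−4 M for 48 h. The endpoint was sulforhodamine B protein staining, and results are expressed as percent growth relative to untreated control cells. Negative values denote cytotoxicity.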

MCF7 = test: Anticancer activity against human MCF7 cells assessed as cell growth at 100 uM after 48 hrs by SRB assay; format: functional; settings: MCF7, 48 h, read-out: Activity; how it was run: as §1
NCI-H460 [1] = test: Anticancer activity against human NCI-H460 cells assessed as cell growth at 100 uM after 48 hrs by SRB assay; format: functional; settings: NCI-H460, 48 h, read-out: Activity; how it was run: as §1
[2] = Acute toxicity in ip dosed white mouse; format: organism-based; settings: in vivo
How it was run: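 White male mice, 23-25 g, dosed intraperitoneally with compound dissolved in 0.9% NaCl saline plus 1-2 drops Polysorbate 80 (Tween-80). Solutions prepared immediately before use. Doses ranged 100-1000 mg/kg, testing 4 or 5 doses with 6 animals per dose. LD50 derived by the Litchfield-Wilcoxon method.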

[3] = tested on: Trypanosoma brucei brucei; test: Antitrypanosomal activity against bloodstream form of Trypanosoma brucei brucei strain 90-13 assessed as inhibition of parasite growth at 10 ug/ml after 72 hrs by resazurin reduction test; format: functional; settings: strain 90-13, 72 h
How it was run: (§2)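 Trypanosoma brucei brucei 90-13 bloodstream forms, grown in HMI9 with 10% FCS at 37 °C under 5% CO2. Log-phase parasites were seeded at 10^5 cells/mL with or without inhibitor, with stocks prepared in DMSO. After 72 h, resazurin was added and fluorescence was read at 530/590 nm after a further 4 h. Percent growth inhibition was calculated versus drug-free parasites, with DMSO as control.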

[4] = tested on: Trypanosoma brucei brucei; test: Antitrypanosomal activity against bloodstream form of Trypanosoma brucei brucei strain 90-13 assessed as inhibition of parasite growth at 1 ug/ml after 72 hrs by resazurin reduction test; format: functional; settings: strain 90-13, 72 h; how it was run: as §2
[5] = (§3) Growth inhibition of human SF539 cells after 48 hrs by SRB assay; format: functional; settings: SF-539, 48 h
How it was run: (§4)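 NCI five-dose assay against the ~60-cell-line panel (nine cancer types). Tenfold dilutions from 10−4 to 10−8 M were used with continuous 48-h exposure and SRB absorbance readout. Percent growth was computed from time-zero, control and treated absorbances. GI50 is the concentration giving 50% lower net protein increase than controls. Values not reached are reported as beyond the tested range.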

SR = test: Growth inhibition of human SR cells after 48 hrs by SRB assay; format: functional
How it was run: (§5)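 NCI ~60-cell-line five-dose screen. Cells were preincubated 24-48 h, then given compound at 10-fold dilutions from 10^-4 to 10^-8 M with 48 h continuous exposure. SRB protein stain was read by absorbance at time zero, in untreated control and with drug. GI50 was derived from [(Ti-Tz)/(C-Tz)]x100=50, TGI from Ti=Tz, and LC50 from [(Ti-Tz)/Tz]x100=-50.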

CAKI-1 = test: Growth inhibition of human CAKI-1 cells after 48 hrs by SRB assay; format: functional; how it was run: as §4
Hs-578T = test: Growth inhibition of human Hs 578T cells after 48 hrs by SRB assay; format: functional; how it was run: as §4
UO-31 = test: Growth inhibition of human UO31 cells after 48 hrs by SRB assay; format: functional; how it was run: as §5
OVCAR-4 = test: Growth inhibition of human OVCAR4 cells after 48 hrs by SRB assay; format: functional; how it was run: as §4
OVCAR-3 = test: Growth inhibition of human OVCAR3 cells after 48 hrs by SRB assay; format: functional; how it was run: as §4
SNB-75 = test: Growth inhibition of human SNB75 cells after 48 hrs by SRB assay; format: functional; how it was run: as §4
Malme-3M = test: Growth inhibition of human MALME-3M cells after 48 hrs by SRB assay; format: functional; how it was run: as §4
NCI-H322M = test: Growth inhibition of human NCI-H322M cells after 48 hrs by SRB assay; format: functional; how it was run: as §4
SF-539 = test: as §3; format: functional; how it was run: as §4
TK-10 = test: Growth inhibition of human TK10 cells after 48 hrs by SRB assay; format: functional; how it was run: as §5
ACHN = test: Growth inhibition of human ACHN cells after 48 hrs by SRB assay; format: functional; how it was run: as §4
786-0 [6] = test: Growth inhibition of human 786-0 cells after 48 hrs by SRB assay; format: functional; how it was run: as §4
OVCAR-8 = test: Growth inhibition of human OVCAR8 cells after 48 hrs by SRB assay; format: functional; how it was run: as §4
OVCAR-5 = test: Growth inhibition of human OVCAR5 cells after 48 hrs by SRB assay; format: functional; how it was run: as §4
UACC-62 = test: Growth inhibition of human UACC62 cells after 48 hrs by SRB assay; format: functional; how it was run: as §5
SF-295 = test: Growth inhibition of human SF295 cells after 48 hrs by SRB assay; format: functional; how it was run: as §4
HCC 2998 = test: Growth inhibition of human HCC2998 cells after 48 hrs by SRB assay; format: functional; how it was run: as §4
NCI-H522 = test: Growth inhibition of human NCI-H522 cells after 48 hrs by SRB assay; format: functional; how it was run: as §4
HOP69 = test: Growth inhibition of human […] cells after 48 hrs by SRB assay; format: functional; how it was run: as §4
A549 = test: Growth inhibition of human A549/ATCC cells after 48 hrs by SRB assay; format: functional; how it was run: as §4
MDA-MB-231 = test: Growth inhibition of human MDA-MB-231/ATCC cells after 48 hrs by SRB assay; format: functional; how it was run: as §4
PC-3 = test: Growth inhibition of human PC3 cells after 48 hrs by SRB assay; format: functional; how it was run: as §4
786-0 [7] = test: Growth inhibition of human 786-O cells after 48 hrs by SRB assay; format: functional; how it was run: as §4
M14 = test: Growth inhibition of human M14 cells after 48 hrs by SRB assay; format: functional; how it was run: as §4
LOX IMVI = test: Growth inhibition of human LOXIMVI cells after 48 hrs by SRB assay; format: functional; how it was run: as §4
U-251 = test: Growth inhibition of human U251 cells after 48 hrs by SRB assay; format: functional; how it was run: as §5
HCT-116 = test: Growth inhibition of human HCT116 cells after 48 hrs by SRB assay; format: functional; how it was run: as §4
NCI-H460 [8] = test: Growth inhibition of human NCI-H460 cells after 48 hrs by SRB assay; format: functional; how it was run: as §4
NCI-H23 = test: Growth inhibition of human NCI-H23 cells after 48 hrs by SRB assay; format: functional; how it was run: as §4
HOP-62 = test: Growth inhibition of human HOP62 cells after 48 hrs by SRB assay; format: functional; how it was run: as §4
RPMI18226 = test: Growth inhibition of human […] cells after 48 hrs by SRB assay; format: functional; how it was run: as §4
MOLT-4 = test: Growth inhibition of human MOLT4 cells after 48 hrs by SRB assay; format: functional; how it was run: as §4
MDA-MB-435 = test: Growth inhibition of human MDA-MB-435 cells after 48 hrs by SRB assay; format: functional; how it was run: as §4
KM12 = test: Growth inhibition of human KM12 cells after 48 hrs by SRB assay; format: functional; how it was run: as §4
CCRF-CEM = test: Growth inhibition of human CCRF-CEM cells after 48 hrs by SRB assay; format: functional; how it was run: as §4
SNB- = test: Growth inhibition of human SNB cells after 48 hrs by SRB assay; format: functional; how it was run: as §4
HOP-92 = test: Growth inhibition of human HOP92 cells after 48 hrs by SRB assay; format: functional; how it was run: as §4
BT-549 = test: Growth inhibition of human BT549 cells after 48 hrs by SRB assay; format: functional; how it was run: as §4
NCI/ADR-RES = test: Growth inhibition of human NCI/ADR-RES cells after 48 hrs by SRB assay; format: functional; how it was run: as §4
UACC-257 = test: Growth inhibition of human UACC257 cells after 48 hrs by SRB assay; format: functional; how it was run: as §5
SK-MEL-5 = test: Growth inhibition of human SK-MEL-5 cells after 48 hrs by SRB assay; format: functional; how it was run: as §4
EKVX = test: Growth inhibition of human EKVX cells after 48 hrs by SRB assay; format: functional; how it was run: as §4
RXF 393 = test: Growth inhibition of human RXF393 cells after 48 hrs by SRB assay; format: functional; how it was run: as §4

Compound: COc1ccc2cc(C(=O)Nc3ccc(S(N)(=O)=O)cc3)sc(=O)c2c1OC
growth at 100 µM (SF-268): 74%
growth at 100 µM (MCF7): 72%
growth at 100 µM (NCI-H460 [1]): 97%
LD50 [2]: 870 mg/kg
inhibition at 10 µg/mL [3]: > 50%
inhibition at 1 µg/mL [4]: 59.8%

Compound: Cc1cc(NC(=O)c2cc3ccccc3c(=O)s2)no1
growth at 100 µM (SF-268): 86%
growth at 100 µM (MCF7): 85%
growth at 100 µM (NCI-H460 [1]): 31%
GI50 [5]: 30.2 µM
TGI ([5]; read-out: pTGI (converted)): > 100 µM
GI50 (SR): 0.339 µM
TGI (SR; read-out: pTGI (converted)): > 100 µM

pGI50 (OVCAR-4): inactive
pGI50 (OVCAR-3): inactive
pGI50 (NCI-H322M): inactive
pGI50 (ACHN): inactive
pGI50 (786-0 [6]): inactive
pGI50 (OVCAR-8): inactive
pGI50 (OVCAR-5): inactive
pGI50 (HCC 2998): inactive
pGI50 (NCI-H522): inactive
pGI50 (A549): inactive
pGI50 (MDA-MB-231): inactive
pGI50 (PC-3): inactive
pGI50 (786-0 [7]): inactive
pGI50 (U-251): inactive
pGI50 (HCT-116): inactive
pGI50 (NCI-H460 [8]): inactive
pGI50 (NCI-H23): inactive
pGI50 (MOLT-4): inactive
pGI50 (MDA-MB-435): inactive
pGI50 (CCRF-CEM): inactive
pGI50 (BT-549): inactive
pGI50 (SK-MEL-5): inactive
Compound: O=C(Nc1nc(-c2ccccc2)cs1)c1cc2ccccc2c(=O)s1
inhibition at 10 µg/mL [3]: 7.36%
pGI50 (CAKI-1): inactive
pTGI (CAKI-1): inactive
pGI50 (Hs-578T): inactive
pTGI (Hs-578T): inactive
pGI50 (UO-31): inactive
pTGI (UO-31): inactive
pTGI (OVCAR-4): inactive
pTGI (OVCAR-3): inactive
pGI50 (SNB-75): inactive
pTGI (SNB-75): inactive
pGI50 (Malme-3M): inactive
pTGI (Malme-3M): inactive
pTGI (NCI-H322M): inactive
pGI50 (SF-539): inactive
pTGI (SF-539): inactive
pGI50 (TK-10): inactive
pTGI (TK-10): inactive
pTGI (ACHN): inactive
pTGI (786-0 [6]): inactive
pTGI (OVCAR-8): inactive
pTGI (OVCAR-5): inactive
pGI50 (UACC-62): inactive
pTGI (UACC-62): inactive
pGI50 (SF-295): inactive
pTGI (SF-295): inactive
pTGI (HCC 2998): inactive
pTGI (NCI-H522): inactive
pGI50 (HOP69): inactive
pTGI (HOP69): inactive
pTGI (A549): inactive
pTGI (MDA-MB-231): inactive
pTGI (PC-3): inactive
pTGI (786-0 [7]): inactive
pGI50 (M14): inactive
pTGI (M14): inactive
pGI50 (LOX IMVI): inactive
pTGI (LOX IMVI): inactive
pTGI (U-251): inactive
pTGI (HCT-116): inactive
pTGI (NCI-H460 [8]): inactive
pTGI (NCI-H23): inactive
pGI50 (HOP-62): inactive
pTGI (HOP-62): inactive
pGI50 (RPMI18226): inactive
pTGI (RPMI18226): inactive
pTGI (MOLT-4): inactive
inhibition at 1 µg/mL [4]: 44.2%
pTGI (MDA-MB-435): inactive
pGI50 (KM12): inactive
pTGI (KM12): inactive
pGI50 (SR): inactive
pTGI (SR): inactive
pTGI (CCRF-CEM): inactive
pGI50 (SNB-): inactive
pTGI (SNB-): inactive
pGI50 (HOP-92): inactive
pTGI (HOP-92): inactive
pTGI (BT-549): inactive
pGI50 (NCI/ADR-RES): inactive
pTGI (NCI/ADR-RES): inactive
pGI50 (UACC-257): inactive
pTGI (UACC-257): inactive
pTGI (SK-MEL-5): inactive
pGI50 (EKVX): inactive
pTGI (EKVX): inactive
pGI50 (RXF 393): inactive
pTGI (RXF 393): inactive

Source: ChEMBL document CHEMBL3124905, “Isothiocoumarin-3-carboxylic acid derivatives: synthesis, anticancer and antitrypanosomal activity evaluation” (Eur J Med Chem, 2014)
